This is a sample that favours compounds with a hit; in the whole collection about 1.9% have one here.
TbMetRS inhib: Trypanosoma brucei MetRS inhibition | inhibition, % at 11.9 µM | purified T. brucei MetRS, ATP depletion, Kinase-Glo luminescence | 360,000 tested, 0.4% active;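 active = inhibition above a per-plate cutoff of the control wells' mean inhibition plus 3 SD, cut at about 5.5% in these data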;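 also: 0% = DMSO wells median and 100% = median of wells with control inhibitor compound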
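assay system = parasite MetRS enzyme | timing = 15 min preincubation, 2 h reaction, all 25 °C | evaluation = percent inhibition relative to median high and low control wells | medium = HEPES buffer containing pyrophosphatase, BSA, spermine, DTT | compound = single dose, 11.9 µM final nominal, 0.9% final DMSO | detection = Kinase-Glo luminescence, ATP depletion format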
Rce1 inhib: yeast Ras-converting enzyme inhibition. Q03530. yeast membranes, quenched prenylated peptide cleavage fluorescence. calls only. 290,000 tested, 0.27% active. AID 2563;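 active = fall in fluorescence gain of 50% or more versus controls, with final raw signal at or below 3038400; inconclusive = same 50% fall but final raw signal above 3038400; inactive = fall in fluorescence gain under 50%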;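 also: plate controls were neutral control wells for no effect and wells lacking membranes for full effect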
Target sequence (Q03530 whole entry, looked up): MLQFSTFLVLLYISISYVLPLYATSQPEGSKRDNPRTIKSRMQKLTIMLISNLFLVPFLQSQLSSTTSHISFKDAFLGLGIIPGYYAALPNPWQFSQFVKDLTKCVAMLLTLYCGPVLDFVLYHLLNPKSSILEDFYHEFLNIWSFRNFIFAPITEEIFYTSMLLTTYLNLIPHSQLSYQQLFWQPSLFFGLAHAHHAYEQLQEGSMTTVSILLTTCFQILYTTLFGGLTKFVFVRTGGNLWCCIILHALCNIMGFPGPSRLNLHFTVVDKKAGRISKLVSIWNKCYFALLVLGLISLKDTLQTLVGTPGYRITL
DSG3 Ab inh: human desmoglein-3 autoantibody binding inhibition | P32926 | 310,000 tested, 0.48% active | binding (percent of control), % at 10 µM | AID 588358 | DSG3-coupled beads, scFv-anti-DSG3-GFP binding, flow cytometry; hits give low values;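 active = binding more than 3 SD below its plate's average and above zero; inconclusive = below that plate limit but binding exactly zero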;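 also: hits lower antibody fragment binding to DSG3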
NadD block: NadD (S. aureus) enzyme inhibition; purified NadD enzyme, colorimetric absorbance read-out; inhibition, % at 20 µM; 360,000 tested, 0.78% active; AID 602399; in the data active = inhibition above about 26%
HCV core dimer: blocks dimerization of HCV core protein. TR-FRET GST/Flag-core106 dimerization, 1536-well. inhibition, % at 5 µM. 300,000 tested, 0.33% active. AID 1899;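 active = inhibition above the mean of all tested compounds plus 3 SD, set per screening campaign, cut at about 45% in these data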
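Assay system – GST-tagged and Flag-tagged HCV core protein residues 1-106 · Quantity – core106 proteins, GST 13.5 nM and Flag 17 nM · Benchmarks – unlabelled core106 and no-GST-core106 wells · Read-out basis – percent inhibition of core106 dimerization signal · Detection – time-resolved FRET, ex 340 nm, em 617 and 671 nm · Schedule – 4 h at 22.5 °C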
Numbers without * were called inactive; i = inactive; ? = inconclusive; nt = no result given; + = active, no number.

SMILES	TbMetRS inhib	Rce1 inhib	DSG3 Ab inh	NadD block	HCV core dimer
CCOc1ccc(CC(=O)NNC(=S)NCCc2ccccc2)cc1	-0.1	i	66.2*	1.2	2.9
CCCCCCc1nc(C(N)=O)c2[nH]c(=O)n(-c3ccc(OCC)cc3)c2n1	-0.3	i	99.2	9.1	16.8
Cc1cc(C)n2cc(CSc3nncn3C)nc2n1	-0.9	+	107.0	-3.3	-1.2
Cc1cc(/C=C2\SC(=Nc3ccc(F)cc3)NC2=O)c(C)n1-c1ccc(S(N)(=O)=O)cc1	0.0	i	101.9	65.0*	38.2
COc1ccc(Nc2nc(-c3cccs3)cs2)cc1	nt	i	nt	nt	19.1
N#CC1=C(N)OC2=C(CC/C2=C\c2ccccc2)C1c1ccccc1 (configuration not stated)	-0.2	i	345.5	33.0*	55.1*
Cc1ccc(/C=N/Nc2nc(N3CCOCC3)nc(N3CCOCC3)n2)o1	-0.8	i	97.9	-2.3	1.2
CC12CCCC(CC(=O)O)(C1)NC(=O)C2 (configuration not stated)	-0.6	nt	64.2*	-0.5	nt
Nc1c(C(=O)c2ccccc2)oc2ccc([N+](=O)[O-])cc12	-0.5	i	59.5*	-8.2	-0.3
O=C(CSc1nnc(-c2ccco2)c(-c2ccco2)n1)Nc1ccccc1	0.3	i	99.8	14.6	50.8*
Cc1nc(SCc2nc3ccc(Cl)cc3[nH]2)c2oc3ccccc3c2n1	1.0	nt	102.5	14.8	nt
CCCCCCCCNC(C)C(O)c1ccc(SC(C)C)cc1 (configuration not stated)	-0.6	+	134.2	2.9	-22.4
Cn1c(=NC(=O)c2ccccc2[N+](=O)[O-])sc2cc(S(C)(=O)=O)ccc21	0.2	i	85.8*	-1.6	3.7
O=C(COC(=O)c1cc([N+](=O)[O-])ccc1N1CCOCC1)Nc1ccccc1OC(F)F	-0.2	i	100.1	-8.6	-7.0
CCCn1c(=O)c2c(C(=O)OCC)cc(-c3ccco3)nc2n(CCC)c1=O	-1.2	i	111.3	-2.5	nt
COc1ccc(C(=O)Nc2ccc3c(c2)C(=O)c2ccccc2C3=O)cc1OC	-0.9	i	71.8*	-0.2	9.7
Cc1ccc(-c2csc3nc4c5ccccc5c(NCCCN(C)C)nn4c(=O)c23)cc1	-0.5	+	101.2	28.6	1.4
COC(=O)[C@]12CCCCC=C1N(CCC1=CCCCC1)C(=O)[C@H](CC(=O)NCc1ccc(OC)c(OC)c1)C2	-0.1	nt	nt	4.3	nt
CCOP(=O)(OCC)C(Nc1cccc([N+](=O)[O-])c1)c1ccc(OC)cc1 (configuration not stated)	-0.7	i	111.9	-11.3	2.0
O=C(CCCSc1nc2ccccc2[nH]1)Nc1ccccc1	1.1	i	84.2	-5.8	-8.8
CC(=O)Nc1nnc(CCS(=O)(=O)c2ccc(C)c(C)c2)s1	-1.1	i	6.1*	2.5	-5.4
O=C(CN1CCN(c2ccc(O)cc2)CC1)Nc1ccc(S(=O)(=O)N2CCCC2)cc1	-0.2	nt	72.9*	7.3	nt
CCCCc1nn(-c2cc(Cl)ccc2OC)c2c1C(=O)CCC2	0.2	i	101.0	-2.2	-5.3
Cc1cc2oc(=O)cc(CN3CCN(C/C=C/c4ccccc4)CC3)c2cc1O	0.3	i	108.3	5.6	-0.1
O=C(N/N=C/c1cccnc1)c1cc(-c2cccs2)nc2ccccc12	0.4	i	100.5	10.7	-2.6
SMILES	TbMetRS inhib	Rce1 inhib	DSG3 Ab inh	NadD block	HCV core dimer
O=C(NNC(=O)c1cc2cc3ccccc3nc2s1)c1cccc(Cl)c1	-0.8	i	96.8	27.5	57.5*
COc1cc2nc(N3CCN(c4cc(C)ccc4C)CC3)nc(N)c2cc1OC	-1.0	i	99.4	3.3	-11.4
O=C(NCC(=O)N1CCN(Cc2ccc3c(c2)OCO3)CC1)c1ccccc1F	0.0	nt	115.9	0.8	nt
Cc1nc2c(n1C1CCCCC1)C(=O)c1ccccc1C2=O	-0.1	i	98.8	-1.0	2.9
O=C(Nc1nonc1-c1ccc(Cl)cc1)c1ccccc1	-0.2	i	100.1	-4.1	0.1
CCO[C@H]1OC(C(=O)Nc2ccccc2)=C[C@@H](c2csc3ccccc23)[C@@H]1CCCO	-0.2	+	101.0	-7.2	3.5
COc1cccc(Nc2nc(C)nc3c2oc2ccccc23)c1	-0.4	+	99.5	-2.3	-3.8
Cc1ccc(NC(=O)COc2ccc(S(=O)(=O)N3CCOCC3)cc2)cc1	3.3	i	99.8	-5.5	-0.5
Cc1ccc(CNC(=O)C2CCN(S(=O)(=O)N3CC(C)CC(C)C3)CC2)cc1 (configuration not stated)	0.1	i	96.0	1.2	0.2
COc1ccc(CCNC(=O)CCC(=O)N2CCOc3ccc(C)cc32)cc1OC	-0.7	i	90.4	-0.7	7.8
COc1ccccc1-c1nc(C(=O)NCC2CCCO2)cc2c1[nH]c1ccccc12 (configuration not stated)	-0.7	i	76.7*	3.0	5.3
Cc1sc2ncn(CC(=O)Nc3c(F)cccc3F)c(=O)c2c1S(=O)(=O)N1CCC(C)CC1	-0.5	i	55.3*	8.2	1.7
CCCCCc1ccc(OCCOCCn2c[n+](C)c3ccccc32)c(CCCCC)c1	-0.8	+	115.4	8.0	nt
CC(C)(C)Cc1nnc(NC(=O)CCC2CCCCC2)s1	-1.3	i	95.3	-2.9	0.2
c1ccc(CSc2nnc3c(n2)OC(c2ccco2)Nc2ccccc2-3)cc1 (configuration not stated)	-1.5	i	61.5*	27.6	26.1
C[C@H](N)c1nnc(SCC(=O)c2ccc(Cl)cc2)o1	-0.8	i	100.3	-8.6	0.6
CCOC(=O)C(Cc1ccccc1)NC(=O)CCc1c(C)nc2ncnn2c1C (configuration not stated)	0.0	i	nt	4.0	-0.5
COc1cc(OC)cc(-c2c(C#Cc3ccsc3)c3cc(-c4ccc(N(C)C)nc4)ccc3n2C)c1	-0.3	nt	92.4	15.4	nt
Cc1cc(OCC(=O)N2CCC(C(=O)O)CC2)c2c(C)cc(=O)oc2c1	-0.2	+	111.2	-6.3	-7.3
CC(C)C(=O)N1CCN(c2nc(-c3ccccc3)c3c(c2C#N)CCCC3)CC1	0.0	+	102.2	0.0	11.0
